Values after ≈ are worked out from the molar mass of the structure shown.
How the values were obtained:
[1] = test system: normal lung (WI-38) cell line; experiment: MTT cytotoxicity, normal lung WI-38; format: cell-based; conditions: Homo sapiens, WI-38, 48 h, read-out: IC50 Normal lung (WI-38)
β-glucosidase = experiment: β-Glucosidase enzyme inhibition; format: biochemical; conditions: mean ± SE, three replicates; for β-Glucosidase Inhibition (%): at the same concentration
[2] = test system: bovine serum albumin (BSA); experiment: Anti-arthritic: inhibition of protein denaturation; conditions: inhibitory effect, at the same concentration; mean ± SE, three replicates
proteinase (trypsin) = experiment: Anti-arthritic: proteinase inhibitory activity; format: biochemical; conditions: at the same concentration; mean ± SE, three replicates
[3] = DPPH radical scavenging activity; conditions: mean ± SE, three replicates
[4] = test system: human lung (A549) cancer cell line; experiment: MTT cytotoxicity, lung cancer A549; format: cell-based; conditions: A549, 48 h, read-out: IC50 Lung cancer (A549)
Method in brief: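 Human lung A549 cells, run alongside Caco-2 colon cancer and normal WI-38 lung cells, were exposed to test compound. Viability was read by MTT, with optical density at 590. IC50 and percentage growth inhibition were computed with IC50 calculation software.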

[5] = molecular target: acetylcholinesterase (AChE) (Homo sapiens, UniProt P22303); experiment: Acetylcholinesterase inhibition, Ellman's method; format: biochemical; conditions: for AChE Inhibition (%): at the same concentration, mean ± SE, three replicates
acetylcholinesterase (AChE), sequence (P22303 32-614, species assumed): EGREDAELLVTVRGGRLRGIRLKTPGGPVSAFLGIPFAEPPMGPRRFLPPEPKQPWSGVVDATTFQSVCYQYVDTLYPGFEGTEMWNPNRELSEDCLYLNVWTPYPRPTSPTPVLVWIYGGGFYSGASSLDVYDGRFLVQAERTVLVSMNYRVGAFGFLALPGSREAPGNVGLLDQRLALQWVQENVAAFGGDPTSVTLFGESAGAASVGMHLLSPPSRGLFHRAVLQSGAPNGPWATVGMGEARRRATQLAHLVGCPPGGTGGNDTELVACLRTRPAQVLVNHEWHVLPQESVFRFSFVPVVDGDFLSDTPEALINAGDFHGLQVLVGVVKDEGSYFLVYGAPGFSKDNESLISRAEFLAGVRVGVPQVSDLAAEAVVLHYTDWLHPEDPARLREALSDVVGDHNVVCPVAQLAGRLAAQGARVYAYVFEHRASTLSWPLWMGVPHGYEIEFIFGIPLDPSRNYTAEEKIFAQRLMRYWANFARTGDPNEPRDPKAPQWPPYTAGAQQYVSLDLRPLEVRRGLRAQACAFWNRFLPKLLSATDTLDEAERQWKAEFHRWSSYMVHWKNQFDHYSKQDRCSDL

[6] = test system: human colon (Caco-2) cancer cell line; experiment: MTT cytotoxicity, colon cancer Caco-2; format: cell-based; conditions: for IC50: Homo sapiens, Caco-2, 48 h, read-out: IC50 Colon cancer (Caco-2); for Therapeutic index (TI) Colon cancer (Caco-2): IC50 on the normal cells (WI-38)/IC50 on the cancer cells (Caco-2)
[7] = Total antioxidant capacity; conditions: mean ± SE, three replicates
[8] = ABTS radical scavenging assay; conditions: at equal concentrations; mean ± SE, three replicates
Iron reducing power = conditions: mean ± SE, three replicates
Method in brief: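 Reducing power was measured by the Oyaizu method and expressed in μg mL−1, with ascorbic acid as the standard.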

α-glucosidase enzyme = experiment: Electrophoretic α-glucosidase pattern; format: biochemical; conditions: enzyme treated at concentration equivalent to IC50
α-amylase = molecular target: T1, α-amylase (Sus scrofa, UniProt P00690); experiment: α-Amylase enzyme inhibition; format: biochemical; conditions: at the same concentration; mean ± SE, three replicates
T1 sequence (P00690 16-511): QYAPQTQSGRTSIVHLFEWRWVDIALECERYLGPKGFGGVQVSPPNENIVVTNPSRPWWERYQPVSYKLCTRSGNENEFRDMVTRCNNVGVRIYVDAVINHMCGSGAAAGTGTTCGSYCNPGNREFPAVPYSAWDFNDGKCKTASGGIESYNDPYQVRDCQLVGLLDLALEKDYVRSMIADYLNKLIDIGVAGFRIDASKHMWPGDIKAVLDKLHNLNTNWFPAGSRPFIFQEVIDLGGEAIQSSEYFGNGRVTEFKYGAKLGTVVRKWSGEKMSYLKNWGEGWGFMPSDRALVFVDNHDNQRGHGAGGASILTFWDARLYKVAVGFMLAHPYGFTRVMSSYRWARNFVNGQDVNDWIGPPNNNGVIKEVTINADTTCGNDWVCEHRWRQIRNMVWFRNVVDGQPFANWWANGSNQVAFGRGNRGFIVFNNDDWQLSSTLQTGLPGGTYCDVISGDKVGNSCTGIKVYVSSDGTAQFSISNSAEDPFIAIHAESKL

α-glucosidase = α-glucosidase (Saccharomyces cerevisiae, UniProt P53341); experiment: α-Glucosidase enzyme inhibition; format: biochemical; conditions: at the same concentration; mean ± SE, three replicates
α-glucosidase, sequence (P53341 whole entry): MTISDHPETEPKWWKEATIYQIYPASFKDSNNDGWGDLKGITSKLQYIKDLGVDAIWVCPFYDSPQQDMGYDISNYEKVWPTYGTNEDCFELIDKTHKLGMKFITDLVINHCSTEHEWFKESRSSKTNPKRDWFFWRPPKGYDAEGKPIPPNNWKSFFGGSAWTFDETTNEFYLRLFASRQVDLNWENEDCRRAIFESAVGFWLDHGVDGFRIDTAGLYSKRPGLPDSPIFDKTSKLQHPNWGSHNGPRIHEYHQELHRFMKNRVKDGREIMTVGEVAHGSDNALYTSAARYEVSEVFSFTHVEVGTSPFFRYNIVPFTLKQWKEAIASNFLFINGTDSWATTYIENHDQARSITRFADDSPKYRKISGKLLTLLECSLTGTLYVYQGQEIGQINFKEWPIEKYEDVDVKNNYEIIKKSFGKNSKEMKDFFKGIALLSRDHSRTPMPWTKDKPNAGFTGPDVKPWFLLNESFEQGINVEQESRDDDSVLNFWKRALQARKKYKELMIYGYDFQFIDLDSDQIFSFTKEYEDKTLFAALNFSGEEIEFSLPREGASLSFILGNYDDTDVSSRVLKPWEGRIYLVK

Q: For `COc1ccc(Nc2nn3c(-c4ccccc4)ccnc3c2C(=O)Nc2ccccc2)cc1` [12a], which IC50 [1] is on record?
A: 134 µg/mL (≈ 308 µM)

Q: And the “β-Glucosidase Inhibition (%)” value (β-glucosidase)?
A: 7.67 ± 0.01%

Q: What about the “β-Glucosidase IC50” value (β-glucosidase) of the same compound?
A: 6470 ± 10 µg/mL

Q: And the “Anti-arthritic activity: Proteinase denaturation (%)” value [2]?
A: 16.24 ± 0.04%

Q: What about the “Anti-arthritic activity: Inhibition of proteinase (%)” value (proteinase (trypsin)) of the same compound?
A: 14.91 ± 0.03%

Q: What about the “Scavenging activity DPPH IC50” value [3] of the same compound?
A: 19.63 ± 0.04 µg/mL

Q: What about the IC50 [4] of the same compound?
A: 47.8 µg/mL (≈ 110 µM)

Q: What about the IC50 [5] of the same compound?
A: 7.67 mM

Q: And the “AChE Inhibition (%)” value [5]?
A: 14.92 ± 0.02%

Q: And the IC50 [6]?
A: 38.1 µg/mL (≈ 87.6 µM)

Q: What about the “Therapeutic index (TI) Colon cancer (Caco-2)” value [6] of the same compound?
A: 3.5

Q: And the “Antioxidant activity TAC” value [7]?
A: 30.58 ± 0.07 mg gallic acid per g

Q: What about the “Scavenging activity ABTS (%)” value [8] of the same compound?
A: 25.28 ± 0.06%

Q: And the “Antioxidant activity IRP” value (Iron reducing power)?
A: 17.29 ± 0.04 µg/mL

Q: Which results are given for `COc1ccc(Nc2nn3c(-c4ccccc4)ccnc3c2C(=O)Nc2ccc(Cl)cc2)cc1` [12b]?
A: IC50 [1]: 305 µg/mL (≈ 649 µM); β-Glucosidase Inhibition (%) (β-glucosidase): 9.66 ± 0.02%; β-Glucosidase IC50 (β-glucosidase): 5180 ± 10 µg/mL; Anti-arthritic activity: Proteinase denaturation (%) [2]: 17.55 ± 0.04%; Anti-arthritic activity: Inhibition of proteinase (%) (proteinase (trypsin)): 16.25 ± 0.04%; Scavenging activity DPPH IC50 [3]: 18.33 ± 0.04 µg/mL; IC50 [4]: 40.5 µg/mL (≈ 86.3 µM); IC50 [5]: 6.7 mM; AChE Inhibition (%) [5]: 16.00 ± 0.04%; IC50 [6]: 29.8 µg/mL (≈ 63.3 µM); Therapeutic index (TI) Colon cancer (Caco-2) [6]: 10.24; Antioxidant activity TAC [7]: 31.27 ± 0.07 mg gallic acid per g; Scavenging activity ABTS (%) [8]: 28.23 ± 0.06%; Antioxidant activity IRP (Iron reducing power): 17.97 ± 0.04 µg/mL

Q: For `C[C@H]1O[C@H](O[C@H]2[C@H](O)[C@@H](O)[C@@H](O[C@H]3[C@H](O)[C@@H](O)C(O)O[C@@H]3CO)O[C@@H]2CO)[C@H](O)[C@@H](O)[C@@H]1N[C@H]1C=C(CO)[C@@H](O)[C@H](O)[C@H]1O` (stereo partly shown) [Acarbose], which “α-glucosidase band (45 KDa) Qty (Band Quantity)” value (α-glucosidase enzyme) is on record?
A: completely decreasing the protein band

Q: And the “β-Glucosidase Inhibition (%)” value (β-glucosidase)?
A: 47.70 ± 0.01%

Q: What about the “β-Glucosidase IC50” value (β-glucosidase) of the same compound?
A: 1070 ± 10 µg/mL

Q: And the “α-Amylase Inhibition (%)” value (α-amylase)?
A: 65.95 ± 0.01%

Q: And the “α-Glucosidase Inhibition (%)” value (α-glucosidase)?
A: 55.45 ± 0.01%

Q: Which “Scavenging activity DPPH IC50” value [3] does the source give for `O=C1O[C@H]([C@@H](O)CO)C(O)=C1O` [Ascorbic acid, reference compound] here?
A: 4.05 ± 0.01 µg/mL

Q: What about the “Scavenging activity ABTS (%)” value [8] of the same compound?
A: 39.09 ± 0.09%

Q: For `O=C(O)Cc1ccccc1Nc1c(Cl)cccc1Cl` [Diclofenac sodium, reference compound], which “Anti-arthritic activity: Inhibition of proteinase (%)” value (proteinase (trypsin)) is on record?
A: 41.88 ± 0.09%

Q: Which IC50 [1] does the source give for `COc1cccc2c1C(=O)c1c(O)c3c(c(O)c1C2=O)C[C@@](O)(C(=O)CO)C[C@@H]3O[C@H]1C[C@H](N)[C@H](O)[C@H](C)O1` [Doxorubicin, reference compound] here?
A: 76 µg/mL (≈ 140 µM)

Q: And the IC50 [4]?
A: 31.3 µg/mL (≈ 57.6 µM)

Q: And the IC50 [6]?
A: 28.4 µg/mL (≈ 52.3 µM)

Q: What about the “Therapeutic index (TI) Colon cancer (Caco-2)” value [6] of the same compound?
A: 2.67
